Measurements reported in ChEMBL document CHEMBL5653631, “A Potent and Selective ULK1 Inhibitor Suppresses Autophagy and Sensitizes Cancer Cells to Nutrient Stress” (iScience, 2018).
Values belong to the molecule of their own block, whether it stands above or below them.

Legend:
[1] = target: High affinity nerve growth factor receptor (Homo sapiens) (UniProt P04629); test: Inhibition of human recombinant TRKA at 500 nM in presence of ATP by radiometric assay relative to control
[2] = target: T1, Tyrosine-protein kinase receptor TYRO3 (Homo sapiens) (UniProt Q06418); test: Inhibition of human recombinant TYRO3 at 500 nM in presence of ATP by radiometric assay relative to control
T1 sequence (whole entry): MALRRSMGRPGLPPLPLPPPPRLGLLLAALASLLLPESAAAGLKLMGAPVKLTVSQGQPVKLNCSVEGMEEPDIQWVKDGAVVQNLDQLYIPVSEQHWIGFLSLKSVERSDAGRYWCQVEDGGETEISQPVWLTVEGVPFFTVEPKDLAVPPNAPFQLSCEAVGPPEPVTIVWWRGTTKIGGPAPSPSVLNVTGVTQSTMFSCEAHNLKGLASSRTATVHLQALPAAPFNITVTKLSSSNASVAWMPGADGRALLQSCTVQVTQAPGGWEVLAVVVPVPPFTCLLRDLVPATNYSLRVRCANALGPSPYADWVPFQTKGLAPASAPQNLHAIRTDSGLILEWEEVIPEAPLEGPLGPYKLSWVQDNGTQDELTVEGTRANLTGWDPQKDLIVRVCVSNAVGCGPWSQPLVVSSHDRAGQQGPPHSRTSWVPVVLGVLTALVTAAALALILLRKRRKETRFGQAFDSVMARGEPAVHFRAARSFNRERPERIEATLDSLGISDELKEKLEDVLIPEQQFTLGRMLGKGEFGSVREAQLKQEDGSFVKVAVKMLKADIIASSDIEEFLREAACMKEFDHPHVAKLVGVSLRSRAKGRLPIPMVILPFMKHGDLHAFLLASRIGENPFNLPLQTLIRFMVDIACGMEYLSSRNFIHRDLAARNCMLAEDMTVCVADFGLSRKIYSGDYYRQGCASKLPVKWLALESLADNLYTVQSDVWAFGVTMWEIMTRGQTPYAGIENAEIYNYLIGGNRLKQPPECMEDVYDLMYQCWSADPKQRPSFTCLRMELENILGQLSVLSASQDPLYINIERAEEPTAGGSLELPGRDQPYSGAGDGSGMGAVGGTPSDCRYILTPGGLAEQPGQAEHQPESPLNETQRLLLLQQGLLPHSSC

[3] = target: Tyrosine-protein kinase BTK (Homo sapiens) (UniProt Q06187); test: Inhibition of human recombinant BTK at 500 nM related to control ULK1
[4] = target: T2, Receptor-interacting serine/threonine-protein kinase 1 (Homo sapiens) (UniProt Q13546); test: Inhibition of human recombinant RIPK1 at 500 nM related to control ULK1
T2 sequence (whole entry): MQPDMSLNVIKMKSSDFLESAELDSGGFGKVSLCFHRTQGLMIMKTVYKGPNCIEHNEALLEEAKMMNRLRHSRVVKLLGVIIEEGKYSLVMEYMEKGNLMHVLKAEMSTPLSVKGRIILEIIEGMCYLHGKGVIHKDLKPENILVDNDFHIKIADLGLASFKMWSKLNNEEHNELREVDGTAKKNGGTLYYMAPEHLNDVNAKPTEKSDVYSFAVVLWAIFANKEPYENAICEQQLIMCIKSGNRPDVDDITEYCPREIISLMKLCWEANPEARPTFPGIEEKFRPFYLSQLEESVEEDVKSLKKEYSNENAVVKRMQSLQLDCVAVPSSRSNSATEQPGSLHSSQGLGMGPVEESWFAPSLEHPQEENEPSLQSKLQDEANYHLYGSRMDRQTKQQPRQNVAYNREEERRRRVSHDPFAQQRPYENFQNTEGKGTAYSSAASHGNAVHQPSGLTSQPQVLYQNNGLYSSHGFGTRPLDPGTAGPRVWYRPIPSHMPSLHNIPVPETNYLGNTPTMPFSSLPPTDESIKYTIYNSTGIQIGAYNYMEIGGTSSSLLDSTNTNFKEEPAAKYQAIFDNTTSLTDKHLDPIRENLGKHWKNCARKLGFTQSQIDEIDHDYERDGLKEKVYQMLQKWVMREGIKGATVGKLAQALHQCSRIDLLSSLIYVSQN

[5] = target: Mitogen-activated protein kinase kinase kinase kinase 4 (Homo sapiens) (UniProt O95819); test: Inhibition of human recombinant HGK at 15 nM related to control ULK1
Mitogen-activated protein kinase kinase kinase kinase 4 (Homo sapiens), sequence (O95819 2-1239 limits assumed): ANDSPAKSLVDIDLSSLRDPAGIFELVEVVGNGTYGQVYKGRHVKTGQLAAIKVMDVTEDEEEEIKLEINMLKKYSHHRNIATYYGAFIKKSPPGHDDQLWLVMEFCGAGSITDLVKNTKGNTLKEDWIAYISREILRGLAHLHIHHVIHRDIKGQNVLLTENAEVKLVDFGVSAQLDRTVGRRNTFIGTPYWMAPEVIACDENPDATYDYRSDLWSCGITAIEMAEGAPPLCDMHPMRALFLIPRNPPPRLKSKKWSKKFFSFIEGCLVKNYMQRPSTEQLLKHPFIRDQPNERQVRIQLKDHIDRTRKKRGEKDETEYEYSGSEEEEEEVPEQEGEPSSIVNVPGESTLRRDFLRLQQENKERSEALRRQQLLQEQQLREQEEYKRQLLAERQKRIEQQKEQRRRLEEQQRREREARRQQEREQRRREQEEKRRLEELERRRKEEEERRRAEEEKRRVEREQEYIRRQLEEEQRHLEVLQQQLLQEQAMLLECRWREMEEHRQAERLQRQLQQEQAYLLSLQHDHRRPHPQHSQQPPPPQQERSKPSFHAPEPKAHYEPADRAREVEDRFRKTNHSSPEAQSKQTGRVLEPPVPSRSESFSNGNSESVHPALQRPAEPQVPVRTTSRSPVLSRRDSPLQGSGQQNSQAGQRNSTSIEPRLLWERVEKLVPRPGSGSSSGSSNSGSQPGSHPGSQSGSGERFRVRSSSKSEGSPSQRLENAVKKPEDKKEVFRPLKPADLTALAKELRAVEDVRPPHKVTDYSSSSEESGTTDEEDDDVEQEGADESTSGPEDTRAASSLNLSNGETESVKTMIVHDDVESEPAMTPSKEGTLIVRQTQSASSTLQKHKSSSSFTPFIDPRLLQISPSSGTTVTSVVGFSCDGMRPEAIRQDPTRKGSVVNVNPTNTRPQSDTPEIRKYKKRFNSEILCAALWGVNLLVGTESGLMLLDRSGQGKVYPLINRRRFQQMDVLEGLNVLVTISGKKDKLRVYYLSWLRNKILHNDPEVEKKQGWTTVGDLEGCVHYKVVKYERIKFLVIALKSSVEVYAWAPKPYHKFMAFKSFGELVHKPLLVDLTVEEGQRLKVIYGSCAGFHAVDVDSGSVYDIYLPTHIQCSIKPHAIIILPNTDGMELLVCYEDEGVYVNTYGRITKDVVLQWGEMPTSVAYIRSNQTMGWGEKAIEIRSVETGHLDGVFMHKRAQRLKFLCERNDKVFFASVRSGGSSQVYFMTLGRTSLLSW

[6] = target: Fibroblast growth factor receptor 3 (Homo sapiens) (UniProt P22607); test: Inhibition of human recombinant FGFR3 at 15 nM in presence of ATP by radiometric assay relative to control
Fibroblast growth factor receptor 3 (Homo sapiens), sequence (P22607 23-806 limits assumed): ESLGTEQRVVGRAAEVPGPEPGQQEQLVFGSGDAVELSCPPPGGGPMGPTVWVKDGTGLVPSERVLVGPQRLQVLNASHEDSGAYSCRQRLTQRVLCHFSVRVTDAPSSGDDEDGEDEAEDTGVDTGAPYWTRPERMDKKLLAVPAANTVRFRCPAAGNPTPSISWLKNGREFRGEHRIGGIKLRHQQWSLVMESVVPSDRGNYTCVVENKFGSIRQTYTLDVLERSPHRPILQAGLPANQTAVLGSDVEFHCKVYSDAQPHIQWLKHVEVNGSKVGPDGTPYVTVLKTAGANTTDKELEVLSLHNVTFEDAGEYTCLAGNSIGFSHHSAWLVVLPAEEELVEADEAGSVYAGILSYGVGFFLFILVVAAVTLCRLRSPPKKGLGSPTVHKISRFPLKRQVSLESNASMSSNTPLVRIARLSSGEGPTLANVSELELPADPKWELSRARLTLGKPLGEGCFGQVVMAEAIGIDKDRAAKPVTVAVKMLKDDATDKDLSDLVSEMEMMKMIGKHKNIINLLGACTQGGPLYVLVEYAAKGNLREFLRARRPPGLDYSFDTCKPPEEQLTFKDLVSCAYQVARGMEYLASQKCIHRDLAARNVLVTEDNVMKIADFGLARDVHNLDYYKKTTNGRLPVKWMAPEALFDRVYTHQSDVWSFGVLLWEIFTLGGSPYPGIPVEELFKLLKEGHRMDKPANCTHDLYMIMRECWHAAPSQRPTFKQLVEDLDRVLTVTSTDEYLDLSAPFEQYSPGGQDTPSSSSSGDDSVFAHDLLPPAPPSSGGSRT

[7] = target: eIF-2-alpha kinase GCN2 (Homo sapiens) (UniProt Q9P2K8); test: Inhibition of human recombinant GCN2 at 15 nM in presence of ATP by radiometric assay relative to control
[8] = target: Serine/threonine-protein kinase NIM1 (Homo sapiens) (UniProt Q8IY84); test: Inhibition of human recombinant NIM1 at 40 nM related to control ULK1
Serine/threonine-protein kinase NIM1 (Homo sapiens), sequence (Q8IY84 whole entry): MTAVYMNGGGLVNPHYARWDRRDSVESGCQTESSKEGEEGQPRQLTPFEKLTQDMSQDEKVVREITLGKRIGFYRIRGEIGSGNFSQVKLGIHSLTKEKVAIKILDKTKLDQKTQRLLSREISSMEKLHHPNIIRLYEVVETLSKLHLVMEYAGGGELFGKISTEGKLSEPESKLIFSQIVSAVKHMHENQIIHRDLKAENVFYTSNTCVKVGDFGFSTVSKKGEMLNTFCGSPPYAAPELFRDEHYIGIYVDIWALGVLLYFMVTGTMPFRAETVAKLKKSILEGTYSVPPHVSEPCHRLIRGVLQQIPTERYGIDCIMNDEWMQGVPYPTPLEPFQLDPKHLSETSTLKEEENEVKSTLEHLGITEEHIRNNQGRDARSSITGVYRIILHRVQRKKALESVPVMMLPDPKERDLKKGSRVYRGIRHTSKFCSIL

[9] = target: Rho-associated protein kinase 2 (Homo sapiens) (UniProt O75116); test: Inhibition of human recombinant ROCK2 at 40 nM related to control ULK1
Rho-associated protein kinase 2 (Homo sapiens), sequence (O75116 whole entry, looked up): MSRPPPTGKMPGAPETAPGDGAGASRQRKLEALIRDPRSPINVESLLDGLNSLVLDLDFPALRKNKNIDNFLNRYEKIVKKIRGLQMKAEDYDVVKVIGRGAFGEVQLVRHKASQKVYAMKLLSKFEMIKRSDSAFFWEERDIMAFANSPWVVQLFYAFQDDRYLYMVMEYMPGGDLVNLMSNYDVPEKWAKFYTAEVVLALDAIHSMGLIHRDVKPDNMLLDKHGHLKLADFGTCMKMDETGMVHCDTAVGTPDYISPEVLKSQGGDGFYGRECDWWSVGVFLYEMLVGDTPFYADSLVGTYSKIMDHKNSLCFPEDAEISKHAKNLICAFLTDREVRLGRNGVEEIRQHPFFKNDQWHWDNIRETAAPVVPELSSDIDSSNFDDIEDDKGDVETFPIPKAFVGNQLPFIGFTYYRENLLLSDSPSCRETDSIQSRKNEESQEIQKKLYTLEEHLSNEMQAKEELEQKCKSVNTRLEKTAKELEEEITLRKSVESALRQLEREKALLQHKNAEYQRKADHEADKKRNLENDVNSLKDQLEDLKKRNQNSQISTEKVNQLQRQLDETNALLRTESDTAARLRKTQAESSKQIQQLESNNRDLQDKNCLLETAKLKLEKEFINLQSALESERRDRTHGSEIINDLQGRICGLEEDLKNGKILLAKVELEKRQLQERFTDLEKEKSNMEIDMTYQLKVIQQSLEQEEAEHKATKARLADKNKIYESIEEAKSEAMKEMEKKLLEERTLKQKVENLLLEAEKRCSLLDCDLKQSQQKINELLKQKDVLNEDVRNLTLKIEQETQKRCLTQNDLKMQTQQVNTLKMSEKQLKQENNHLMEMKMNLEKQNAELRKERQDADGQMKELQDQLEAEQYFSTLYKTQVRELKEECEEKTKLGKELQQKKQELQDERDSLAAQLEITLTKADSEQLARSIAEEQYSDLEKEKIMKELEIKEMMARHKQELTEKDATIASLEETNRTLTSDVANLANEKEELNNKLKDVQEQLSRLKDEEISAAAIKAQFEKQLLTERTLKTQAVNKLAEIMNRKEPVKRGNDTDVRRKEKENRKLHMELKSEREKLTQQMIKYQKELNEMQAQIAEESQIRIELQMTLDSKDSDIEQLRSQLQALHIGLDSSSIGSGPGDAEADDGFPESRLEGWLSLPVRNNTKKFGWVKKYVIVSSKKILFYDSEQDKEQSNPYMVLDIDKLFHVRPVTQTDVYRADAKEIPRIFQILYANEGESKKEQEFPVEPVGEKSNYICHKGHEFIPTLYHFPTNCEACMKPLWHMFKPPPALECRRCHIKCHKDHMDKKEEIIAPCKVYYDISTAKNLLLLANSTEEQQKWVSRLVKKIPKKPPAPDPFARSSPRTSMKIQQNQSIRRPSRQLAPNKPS

[10] = species on record: Homo sapiens; test: Inhibition of human recombinant ABL at 40 nM in presence of ATP by radiometric assay relative to control
How it was run: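 Radiometric activity assays in a panel of 327 human recombinant kinases, each run in duplicate at one inhibitor concentration. Activity remaining is expressed as percent of vehicle control, and percent inhibition is calculated as 100% minus percent activity remaining.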

[11] = target: Hepatocyte growth factor receptor MET (Homo sapiens) (UniProt P08581); test: Inhibition of human recombinant MET at 40 nM in presence of ATP by radiometric assay relative to control
[12] = target: Casein kinase I isoform gamma-2 (Homo sapiens) (UniProt P78368); test: Inhibition of human recombinant CK1g2 at 40 nM in presence of ATP by radiometric assay relative to control
Casein kinase I isoform gamma-2 (Homo sapiens), sequence (P78368 whole entry, looked up, canonical isoform): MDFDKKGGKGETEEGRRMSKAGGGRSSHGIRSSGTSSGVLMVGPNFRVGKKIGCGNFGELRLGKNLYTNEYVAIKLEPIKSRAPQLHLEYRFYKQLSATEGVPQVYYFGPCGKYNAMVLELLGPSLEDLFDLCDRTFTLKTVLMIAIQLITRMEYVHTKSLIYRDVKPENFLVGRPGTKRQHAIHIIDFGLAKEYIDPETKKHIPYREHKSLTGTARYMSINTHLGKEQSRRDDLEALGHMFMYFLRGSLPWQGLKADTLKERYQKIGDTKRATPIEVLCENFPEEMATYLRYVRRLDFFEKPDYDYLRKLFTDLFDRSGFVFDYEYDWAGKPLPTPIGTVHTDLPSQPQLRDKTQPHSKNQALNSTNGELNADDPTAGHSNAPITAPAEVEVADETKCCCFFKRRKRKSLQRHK

High affinity nerve growth factor receptor (Homo sapiens), sequence (P04629 33-796 limits assumed): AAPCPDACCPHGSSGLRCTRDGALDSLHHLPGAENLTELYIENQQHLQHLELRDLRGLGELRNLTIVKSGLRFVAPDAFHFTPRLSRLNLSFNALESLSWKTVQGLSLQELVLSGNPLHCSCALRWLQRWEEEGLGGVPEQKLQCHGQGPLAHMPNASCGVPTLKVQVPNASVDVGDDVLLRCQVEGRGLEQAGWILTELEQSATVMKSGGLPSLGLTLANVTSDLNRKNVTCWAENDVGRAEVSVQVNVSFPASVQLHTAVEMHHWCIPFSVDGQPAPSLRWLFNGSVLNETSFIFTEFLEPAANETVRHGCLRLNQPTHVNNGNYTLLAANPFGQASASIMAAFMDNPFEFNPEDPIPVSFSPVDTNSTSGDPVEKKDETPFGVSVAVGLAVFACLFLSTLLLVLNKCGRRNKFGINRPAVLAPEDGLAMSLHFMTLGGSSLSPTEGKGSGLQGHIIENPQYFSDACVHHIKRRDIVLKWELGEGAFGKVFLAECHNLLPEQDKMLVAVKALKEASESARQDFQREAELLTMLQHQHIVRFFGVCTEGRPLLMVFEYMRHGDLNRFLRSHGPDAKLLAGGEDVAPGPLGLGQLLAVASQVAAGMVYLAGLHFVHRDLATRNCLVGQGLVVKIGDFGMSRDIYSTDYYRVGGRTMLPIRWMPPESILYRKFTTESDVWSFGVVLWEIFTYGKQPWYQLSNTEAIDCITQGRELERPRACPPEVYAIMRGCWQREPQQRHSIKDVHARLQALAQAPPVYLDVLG

inhibition [1]: 52% | inhibition [2]: 10% | fold change (FC) [3]: 0 | fold change (FC) [4]: 0.09
Structure (SMILES): CNC(=O)c1ccccc1Oc1nc(Nc2cc(OC)c(OC)c(OC)c2)ncc1Br

fold change (FC) [5]: 0 | inhibition [6]: 0% | inhibition [7]: 8%
Structure (SMILES): CC(C)[C@H](NC(=O)c1cc(-c2cnn3cc(-c4ccc(OCCN5CCCCC5)cc4)cnc23)cs1)C(F)(F)F

fold change (FC) [8]: 0 | fold change (FC) [9]: 0.03 | inhibition [10]: 12% | inhibition [11]: 16% | inhibition [12]: 5%
Structure (SMILES): O=C(N[C@@H](C1CC1)C(F)(F)F)c1cc(-c2cnn3cc(-c4ccc(F)cc4)cnc23)cs1
